# Measured values reported in ChEMBL document CHEMBL1142145, “Posaconazole prophylaxis in experimental systemic zygomycosis” (2007).
# The source made the active and inactive calls. The rule behind the calls is not given here.
# Columns and labels:
# [1] = tested on: Mus musculus; experiment: Increase in survival of Absidia corymbifera 4535 infected neutropenic CD1 mouse at 1 mg/kg/day, ip; format: functional, organism-based
# Summary of the method: (§1)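 Male CD1 mice (25 g) made neutropenic with cyclophosphamide 200 mg/kg i.p. on […], +1 and +4 relative to infection. […] Inocula per mouse: R. oryzae 4570, 5 x 10^6; A. corymbifera, 5 x 10^5; R. oryzae 4745, 2 x 10^6 or 1 x 10^5. Deaths were recorded daily to day 10, with 13–18 mice/group and log-rank comparison.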
# [2] = tested on: Lichtheimia corymbifera; experiment: Reduction of number of infection foci in Absidia corymbifera 4535 infected neutropenic CD1 mouse kidney at 1 mg/kg/day, ip; format: functional, organism-based
# Summary of the method: (§2)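 On day 3 brains and kidneys were formalin-fixed and stained with Grocott-Gomori methenamine silver. At least two blinded observers counted hyphal foci and measured their size over 20 consecutive fields (15.7 mm2/section). Data are means ± SEM, 5 mice/group, ANOVA with Bonferroni.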
# [3] = tested on: Lichtheimia corymbifera; experiment: Antimicrobial activity against Absidia corymbifera 4535; format: functional
# Summary of the method: (§3)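 CLSI M38-A broth microdilution. Isolates were grown on Sabouraud dextrose agar for 5 days at 35°C, and conidia were harvested in 0.85% saline. The final inoculum was about 10^4 CFU/ml, set by hemocytometer. Drug range 0.015–8.0 µg/ml; plates incubated at 35°C for 21–26 h. MIC was the lowest concentration with no discernible growth. Each strain was tested in quintuplicate.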
# [4] = tested on: Lichtheimia corymbifera; experiment: Reduction of infection foci size in Absidia corymbifera 4535 infected neutropenic CD1 mouse kidney at 1 mg/kg/day, ip; format: functional, organism-based; summary of the method: as §2
# [5] = tested on: Rhizopus arrhizus; experiment: Antimicrobial activity against Rhizopus oryzae 4745; format: functional; summary of the method: as §3
# [6] = tested on: Lichtheimia corymbifera; experiment: Percentage of infected lung in neutropenic CD1 mouse infected with Absidia corymbifera 4535 at 1 mg/kg/day, ip; format: functional; conditions: route intraperitoneal
# Summary of the method: (§4)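 They were infected i.v. with R. oryzae 4570 (5 x 10^6 spores) or A. corymbifera (5 x 10^5 spores). On day 3 brain, lungs, spleen and kidneys were homogenized in 2 ml saline and plated whole on SDA (detection limit 1 CFU/organ). Value is % culture-positive organs; 8 mice/group.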
# [7] = tested on: Lichtheimia corymbifera; experiment: Percentage of infected spleen in neutropenic CD1 mouse infected with Absidia corymbifera 4535 at 1 mg/kg/day, ip; format: functional; conditions: route intraperitoneal; summary of the method: as §4
# [8] = tested on: Lichtheimia corymbifera; experiment: Percentage of infected kidney in neutropenic CD1 mouse infected with Absidia corymbifera 4535 at 1 mg/kg/day, ip; format: functional; conditions: route intraperitoneal; summary of the method: as §4
# [9] = tested on: Rhizopus arrhizus; experiment: Reduction of number of infection foci in Rhizopus oryzae 4570 infected neutropenic CD1 mouse kidney at 1 mg/kg/day, ip; format: functional, organism-based; summary of the method: as §2
# [10] = tested on: Rhizopus arrhizus; experiment: Antimicrobial activity against Rhizopus oryzae 4570; format: functional; summary of the method: as §3
# [11] = tested on: Rhizopus arrhizus; experiment: Reduction of infection foci size in Rhizopus oryzae 4570 infected neutropenic CD1 mouse kidney at 1 mg/kg/day, ip; format: functional, organism-based; summary of the method: as §2
# [12] = tested on: Mus musculus; experiment: Increase in survival of neutropenic CD1 mouse infected with 0.1 mega Rhizopus oryzae 4745 at 1 mg/kg/day, ip; format: functional, organism-based; summary of the method: as §1
# [13] = tested on: Mus musculus; experiment: Increase in survival of Rhizopus oryzae 4570 infected neutropenic CD1 mouse at 1 mg/kg/day, ip; format: functional, organism-based; summary of the method: as §1
# [14] = tested on: Mus musculus; experiment: Increase in survival of neutropenic CD1 mouse infected with 2 mega Rhizopus oryzae 4745 at 1 mg/kg/day, ip; format: functional, organism-based; summary of the method: as §1
# [15] = tested on: Rhizopus arrhizus; experiment: Reduction of infection foci size in Rhizopus oryzae 4570 infected neutropenic CD1 mouse kidney at 30 mg/kg/day, po; format: functional, organism-based
# Summary of the method: (§5)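 Neutropenic CD1 mice were given oral prophylaxis for 3 days, then i.v. challenge with R. oryzae 4570 (5 x 10^6 spores) or A. corymbifera (5 x 10^5). On day 3, brain and kidney were formalin-fixed, paraffin-embedded and stained with Grocott-Gomori methenamine silver. Number and size of hyphal foci were scored blind by at least two observers in 20 consecutive fields (15.7 mm2 per section). Values are mean ± SEM from 5 mice per group; ANOVA with Bonferroni correction.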
# [16] = tested on: Lichtheimia corymbifera; experiment: Percentage of infected kidney in neutropenic CD1 mouse infected with Absidia corymbifera 4535 at 30 mg/kg/day, po; format: functional
# Summary of the method: (§6)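 Neutropenic CD1 mice received three daily oral prophylactic doses, the last 2 h before i.v. challenge: R. oryzae 4570 at 5 x 10^6 or A. corymbifera at 5 x 10^5 spores/mouse. On day 3 mice were killed. Brain, lungs, spleen and kidneys were homogenized in 2 ml saline and plated whole on SDA; detection limit 1 CFU/organ. Read-out was percent culture-positive organs, eight mice per group.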
# [17] = tested on: Rhizopus arrhizus; experiment: Percentage of infected brain in neutropenic CD1 mouse infected with Rhizopus oryzae 4570 at 30 mg/kg/day, po; format: functional; summary of the method: as §6
# [18] = tested on: Lichtheimia corymbifera; experiment: Reduction of number of infection foci in Absidia corymbifera 4535 infected neutropenic CD1 mouse kidney at 30 mg/kg/day, po; format: functional, organism-based; summary of the method: as §5
# [19] = tested on: Rhizopus arrhizus; experiment: Reduction of number of infection foci in Rhizopus oryzae 4570 infected neutropenic CD1 mouse kidney at 30 mg/kg/day, po; format: functional, organism-based; summary of the method: as §5
# [20] = tested on: Rhizopus arrhizus; experiment: Percentage of infected lung in neutropenic CD1 mouse infected with Rhizopus oryzae 4570 at 30 mg/kg/day, po; format: functional; summary of the method: as §6
# [21] = tested on: Lichtheimia corymbifera; experiment: Percentage of infected spleen in neutropenic CD1 mouse infected with Absidia corymbifera 4535 at 30 mg/kg/day, po; format: functional; summary of the method: as §6
# [22] = tested on: Mus musculus; experiment: Increase in survival of Rhizopus oryzae 4570 infected neutropenic CD1 mouse at 80 mg/kg/day, po; format: functional, organism-based
# Summary of the method: (§7)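 Male CD1 mice (25 g) were made neutropenic with i.p. cyclophosphamide, 200 mg/kg, on days […] and +4 postinfection. Oral gavage dosing (200 µl) was given daily for 3 days, the last dose 2 h before i.v. challenge; controls received PEG 200. Challenge per mouse: R. oryzae 4570, 5 x 10^6 spores; A. corymbifera, 5 x 10^5; R. oryzae 4745, 1 x 10^5. Deaths were recorded daily to day 10, moribund mice counted dead next day. 13–18 mice per group; log rank test.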
# [23] = tested on: Mus musculus; experiment: Increase in survival of neutropenic CD1 mouse infected with 0.1 mega Rhizopus oryzae 4745 at 50 mg/kg/day, po; format: functional, organism-based; summary of the method: as §7
# [24] = tested on: Rhizopus arrhizus; experiment: Reduction of number of infection foci in Rhizopus oryzae 4570 infected neutropenic CD1 mouse brain at 30 mg/kg/day, po; format: functional, organism-based; summary of the method: as §5
# [25] = tested on: Lichtheimia corymbifera; experiment: Reduction of infection foci size in Absidia corymbifera 4535 infected neutropenic CD1 mouse kidney at 30 mg/kg/day, po; format: functional, organism-based; summary of the method: as §5
# [26] = tested on: Lichtheimia corymbifera; experiment: Reduction of infection foci size in Absidia corymbifera 4535 infected neutropenic CD1 mouse brain at 30 mg/kg/day, po; format: functional, organism-based; summary of the method: as §5
# [27] = tested on: Lichtheimia corymbifera; experiment: Percentage of infected brain in neutropenic CD1 mouse infected with Absidia corymbifera 4535 at 30 mg/kg/day, po; format: functional; summary of the method: as §6
# [28] = tested on: Mus musculus; experiment: Increase in survival of Rhizopus oryzae 4570 infected neutropenic CD1 mouse at 20 mg/kg/day, po; format: functional, organism-based; summary of the method: as §7
# [29] = tested on: Mus musculus; experiment: Increase in survival of Absidia corymbifera 4535 infected neutropenic CD1 mouse at 80 mg/kg/day, po; format: functional, organism-based; summary of the method: as §7
# [30] = tested on: Rhizopus arrhizus; experiment: Percentage of infected kidney in neutropenic CD1 mouse infected with Rhizopus oryzae 4570 at 30 mg/kg/day, po; format: functional; summary of the method: as §6
# [31] = tested on: Mus musculus; experiment: Increase in survival of Absidia corymbifera 4535 infected neutropenic CD1 mouse at 20 mg/kg/day, po; format: functional, organism-based; summary of the method: as §7
# [32] = tested on: Rhizopus arrhizus; experiment: Reduction of infection foci size in Rhizopus oryzae 4570 infected neutropenic CD1 mouse brain at 30 mg/kg/day, po; format: functional, organism-based; summary of the method: as §5
# [33] = tested on: Lichtheimia corymbifera; experiment: Reduction of number of infection foci in Absidia corymbifera 4535 infected neutropenic CD1 mouse brain at 30 mg/kg/day, po; format: functional, organism-based; summary of the method: as §5
# [34] = tested on: Lichtheimia corymbifera; experiment: Percentage of infected lung in neutropenic CD1 mouse infected with Absidia corymbifera 4535 at 30 mg/kg/day, po; format: functional; summary of the method: as §6
# [35] = tested on: Rhizopus arrhizus; experiment: Percentage of infected spleen in neutropenic CD1 mouse infected with Rhizopus oryzae 4570 at 30 mg/kg/day, po; format: functional; summary of the method: as §6
smiles,measurement,setting,value
C[C@@H]1[C@H](O)[C@@H](C)/C=C/C=C/C=C/C=C/C=C/C=C/C=C/[C@H](O[C@@H]2O[C@H](C)[C@@H](O)[C@H](N)[C@@H]2O)C[C@@H]2O[C@](O)(C[C@@H](O)C[C@@H](O)[C@H](O)CC[C@@H](O)C[C@@H](O)CC(=O)O[C@H]1C)C[C@H](O)[C@H]2C(=O)O [AMPHOTERICIN B],Activity,[1],Active
same,Activity,[2],Active
same,MIC,[3],1 µg/mL
same,Activity,[4],Active
same,MIC,[5],0.5 µg/mL
same,Activity,[6],25%
same,Activity,[7],100%
same,Activity,[8],62.5%
same,Activity,[9],Active
same,MIC,[10],2 µg/mL
same,Activity,[11],Active
same,Activity,[12],Active
same,Activity,[13],Active
same,Activity,[14],Active
CC[C@@H]([C@H](C)O)n1ncn(-c2ccc(N3CCN(c4ccc(OC[C@@H]5CO[C@@](Cn6cncn6)(c6ccc(F)cc6F)C5)cc4)CC3)cc2)c1=O [POSACONAZOLE],Activity,[15],Active
same,Activity,[16],75%
same,Activity,[17],100%
same,Activity,[18],Active
same,Activity,[19],Active
same,Activity,[20],100%
same,Activity,[21],100%
same,Activity,[22],inactive
same,MIC,[3],0.25 µg/mL
same,Activity,[23],Active
same,Activity,[24],inactive
same,Activity,[25],Active
same,MIC,[5],1 µg/mL
same,Activity,[26],Active
same,Activity,[27],62.5%
same,Activity,[28],inactive
same,Activity,[29],Active
same,Activity,[30],100%
same,MIC,[10],1 µg/mL
same,Activity,[31],Active
same,Activity,[32],inactive
same,Activity,[33],Active
same,Activity,[34],12.5%
same,Activity,[35],100%
